pIC50: −log10 of the molar value.
Tests used:
Format in all cases: functional, cell-based
[1] = tested on: BGC-823; test: Cytotoxicity against human BGC823 cells after 96 hrs by MTT assay; settings: BGC-823, 96 h
Summary of the method: (§1)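 Cell lines from ATCC, grown in RPMI 1640 with 10% FBS plus penicillin/streptomycin at 37 °C, 5% CO2. Seeded at 1200 cells/well; compounds added 24 h later at five concentrations from DMSO stocks (final DMSO 0.1%), triplicate wells.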

[2] = tested on: A2780; test: Cytotoxicity against human A2780 cells after 96 hrs by MTT assay; settings: A2780, 96 h; summary of the method: as §1
[3] = tested on: Bel-7402; test: Cytotoxicity against human BEL-7402 cells after 96 hrs by MTT assay; settings: Bel-7402, 96 h; summary of the method: as §1
[4] = tested on: HCT-8; test: Cytotoxicity against human HCT8 cells after 96 hrs by MTT assay; settings: HCT-8, 96 h; summary of the method: as §1
[5] = tested on: A549; test: Cytotoxicity against human A549 cells after 96 hrs by MTT assay; settings: A549, 96 h; summary of the method: as §1

| Compound | IC50 [1] | IC50 [2] | IC50 [3] | IC50 [4] | IC50 [5] | pIC50 [1] | pIC50 [2] | pIC50 [3] | pIC50 [4] | pIC50 [5] |
| --- | --- | --- | --- | --- | --- | --- | --- | --- | --- | --- |
| COC(=O)CCCNC(=O)N(Cc1cc(O)c(O)c(Br)c1Br)Cc1cc(O)c(O)c(Br)c1Cc1cc(O)c(O)c(Br)c1Br | > 10 µg/mL | > 10 µg/mL | > 10 µg/mL | > 10 µg/mL | > 10 µg/mL |  |  |  |  |  |
| COC(=O)CCCNC(=O)NCc1cc(O)c(O)c(Br)c1Br | > 10 µg/mL | > 10 µg/mL | > 10 µg/mL | > 10 µg/mL | > 10 µg/mL |  |  |  |  |  |
| O=S(=O)(O)OCCc1cc(O)c(O)c(Br)c1Cc1cc(O)c(O)c(Br)c1Br |  |  |  |  |  | 4.82 | < 4.77 | 4.87 | 4.92 | 4.84 |
| COC(=O)CCCNC(=O)NCc1cc(O)c(O)c(Br)c1Cc1cc(O)c(O)c(Br)c1Br | > 10 µg/mL | > 10 µg/mL | > 10 µg/mL | > 10 µg/mL | > 10 µg/mL |  |  |  |  |  |
| O=S(=O)(O)OCCc1cc(O)c(O)c(Br)c1 |  |  |  |  |  | 4.72 | 4.68 | 4.69 | 4.73 | 4.73 |
| O=S(=O)(O)OCCc1cc(O)c(O)c(Br)c1Br |  |  |  |  |  | 4.85 | 5.03 | 4.83 | 4.84 | 4.83 |
| OCCc1cc(O)c(O)c(Br)c1Br |  |  |  |  |  | 4.69 | 4.70 | 4.71 | 4.81 | 4.71 |
| COC(=O)CCCN(Cc1cc(O)c(O)c(Br)c1Br)C(=O)NCc1cc(O)c(O)c(Br)c1Br | > 10 µg/mL | > 10 µg/mL | > 10 µg/mL | > 10 µg/mL | > 10 µg/mL |  |  |  |  |  |
| O=c1[nH]cc(F)c(=O)[nH]1 [FLUOROURACIL] |  |  |  |  |  | 5.27 | 5.30 | 5.38 | 5.38 | 5.85 |

From ChEMBL document CHEMBL1157245, “Bromophenols coupled with methyl gamma-ureidobutyrate and bromophenol sulfates from the red alga Rhodomela confervoides” (J Nat Prod, 2006)
